Measurements: ChEMBL document CHEMBL2321834 (J Med Chem, 2013)
Calls of active or inactive are those of the source. No cut-off for these calls is given here.

Key:
[1] = molecular target: T1, 17-beta-hydroxysteroid dehydrogenase type 2 (Homo sapiens) (UniProt P37059); details: Placenta, Microsomal, at 1 µM
T1 sequence (whole entry): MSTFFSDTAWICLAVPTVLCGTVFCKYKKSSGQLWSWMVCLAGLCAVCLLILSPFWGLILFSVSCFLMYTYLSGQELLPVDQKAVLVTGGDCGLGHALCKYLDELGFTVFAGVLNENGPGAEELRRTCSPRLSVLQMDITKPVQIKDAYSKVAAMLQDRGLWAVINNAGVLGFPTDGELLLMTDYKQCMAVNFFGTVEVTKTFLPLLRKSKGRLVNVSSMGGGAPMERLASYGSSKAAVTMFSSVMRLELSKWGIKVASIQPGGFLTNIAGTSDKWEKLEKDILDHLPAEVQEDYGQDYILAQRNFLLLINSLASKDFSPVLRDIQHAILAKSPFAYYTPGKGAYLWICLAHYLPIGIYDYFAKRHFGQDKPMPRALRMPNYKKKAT

[2] = molecular target: T2, 17-beta-hydroxysteroid dehydrogenase type 1 (Homo sapiens) (UniProt P14061); details: at 1 µM
T2 sequence (whole entry): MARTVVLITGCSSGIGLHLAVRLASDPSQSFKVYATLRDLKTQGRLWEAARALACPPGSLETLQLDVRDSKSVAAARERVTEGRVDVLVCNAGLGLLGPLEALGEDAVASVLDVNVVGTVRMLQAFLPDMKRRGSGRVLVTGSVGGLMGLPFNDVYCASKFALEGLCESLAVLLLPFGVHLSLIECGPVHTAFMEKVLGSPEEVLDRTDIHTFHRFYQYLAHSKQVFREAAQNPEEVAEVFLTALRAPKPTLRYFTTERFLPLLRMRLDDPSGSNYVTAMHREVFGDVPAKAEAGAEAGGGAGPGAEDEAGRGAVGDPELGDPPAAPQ

[3] = molecular target: T3, Estrogen receptor (Homo sapiens) (UniProt P03372); experiment: Displacement of [3H]E2 from human recombinant ERalpha after 1 hr by scintillation counting analysis relative to E2
T3 sequence (whole entry): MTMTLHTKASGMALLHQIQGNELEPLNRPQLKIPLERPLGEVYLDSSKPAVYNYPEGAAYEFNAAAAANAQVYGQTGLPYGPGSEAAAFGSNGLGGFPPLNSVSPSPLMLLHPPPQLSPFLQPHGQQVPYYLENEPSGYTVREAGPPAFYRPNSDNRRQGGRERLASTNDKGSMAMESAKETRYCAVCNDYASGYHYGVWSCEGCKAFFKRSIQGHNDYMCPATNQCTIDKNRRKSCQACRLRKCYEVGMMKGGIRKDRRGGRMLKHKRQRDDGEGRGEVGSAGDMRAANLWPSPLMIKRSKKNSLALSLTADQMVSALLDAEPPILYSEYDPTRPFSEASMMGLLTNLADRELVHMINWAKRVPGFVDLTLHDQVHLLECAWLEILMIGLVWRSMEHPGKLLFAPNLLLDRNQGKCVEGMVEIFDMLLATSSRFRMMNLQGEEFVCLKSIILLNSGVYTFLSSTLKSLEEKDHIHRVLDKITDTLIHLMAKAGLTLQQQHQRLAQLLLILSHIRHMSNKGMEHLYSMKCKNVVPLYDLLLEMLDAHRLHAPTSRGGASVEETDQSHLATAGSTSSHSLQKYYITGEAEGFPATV
Outline: (§1)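 Competitive binding assay against ERα and ERβ, with E2 as internal reference.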

[4] = molecular target: Estrogen receptor beta (Homo sapiens) (UniProt Q92731); experiment: Displacement of [3H]E2 from human recombinant ERbeta after 1 hr by scintillation counting analysis relative to E2
Sequence of Estrogen receptor beta (Homo sapiens) (Q92731 whole entry): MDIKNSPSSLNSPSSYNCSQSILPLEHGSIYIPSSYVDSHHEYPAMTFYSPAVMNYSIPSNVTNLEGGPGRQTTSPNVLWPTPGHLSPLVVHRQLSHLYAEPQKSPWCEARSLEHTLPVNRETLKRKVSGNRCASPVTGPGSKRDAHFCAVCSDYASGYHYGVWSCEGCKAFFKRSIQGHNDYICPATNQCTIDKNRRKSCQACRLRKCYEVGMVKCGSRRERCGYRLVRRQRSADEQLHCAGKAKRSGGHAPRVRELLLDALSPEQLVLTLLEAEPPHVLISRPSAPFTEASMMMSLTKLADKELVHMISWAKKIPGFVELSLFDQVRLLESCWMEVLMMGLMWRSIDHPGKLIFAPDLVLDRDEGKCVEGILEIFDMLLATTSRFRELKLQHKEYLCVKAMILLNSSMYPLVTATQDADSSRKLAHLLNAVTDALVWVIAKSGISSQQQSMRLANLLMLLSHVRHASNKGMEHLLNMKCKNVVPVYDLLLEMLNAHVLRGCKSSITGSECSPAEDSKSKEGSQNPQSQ
Outline: as §1

Homo sapiens = organism: Homo sapiens; experiment: Selectivity ratio of IC50 for 17beta-HSD1 in human placental microsomal fraction to IC50 for 17beta-HSD2 in human placental microsomal fraction; format: microsomes; details: Microsome
[5] = molecular target: T4, 17-beta-hydroxysteroid dehydrogenase type 1 (Homo sapiens, UniProt P14061); experiment: Inhibition of 17beta-HSD1 in human placental cytosolic fraction using [3H]E1 as substrate assessed as formation of E2 by HPLC analysis
T4 sequence (P14061 whole entry): T2 sequence (whole entry)

[6] = molecular target: T5, 17-beta-hydroxysteroid dehydrogenase type 2 (Homo sapiens, UniProt P37059); experiment: Inhibition of 17beta-HSD2 (unknown origin)
T5 sequence (P37059 whole entry): T1 sequence (whole entry)
Outline: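 Microsomal fraction of human placenta as enzyme source, incubated with tritiated E2, cofactor and inhibitor. Substrate and product separated by HPLC to give percent inhibition. IC50 determined for selected compounds.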

[7] = molecular target: T1, 17-beta-hydroxysteroid dehydrogenase type 2 (Homo sapiens); experiment: Inhibition of 17beta-HSD2 in human MDA-MB-231 cells using [3H]E2 as substrate at 1 uM after 6 hrs by HPLC analysis; format: cell-based
[8] = molecular target: T6, Aldo-keto reductase family 1 member C3 (Homo sapiens) (UniProt P42330); experiment: Inhibition of human recombinant 17beta-HSD5 expressed in Escherichia coli using [1,2,6,7-3H]A-dione as substrate at 1 uM by scintillation counting analysis
T6 sequence (whole entry): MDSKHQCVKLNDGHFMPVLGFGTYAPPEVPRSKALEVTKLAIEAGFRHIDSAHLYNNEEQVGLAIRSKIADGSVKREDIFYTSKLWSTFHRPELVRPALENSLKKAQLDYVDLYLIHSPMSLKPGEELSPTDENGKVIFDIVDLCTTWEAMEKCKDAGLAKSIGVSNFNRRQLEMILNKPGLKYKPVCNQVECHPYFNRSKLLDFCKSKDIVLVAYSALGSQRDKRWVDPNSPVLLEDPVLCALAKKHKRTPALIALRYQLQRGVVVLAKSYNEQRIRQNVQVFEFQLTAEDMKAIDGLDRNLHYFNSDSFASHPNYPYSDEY

[9] = molecular target: T7, Peroxisomal multifunctional enzyme type 2 (Homo sapiens) (UniProt P51659); experiment: Inhibition of human recombinant 17beta-HSD4 SDR domain expressed in Escherichia coli using [6,7-3H]E2 as substrate at 1 uM by scintillation counting analysis
T7 sequence (whole entry): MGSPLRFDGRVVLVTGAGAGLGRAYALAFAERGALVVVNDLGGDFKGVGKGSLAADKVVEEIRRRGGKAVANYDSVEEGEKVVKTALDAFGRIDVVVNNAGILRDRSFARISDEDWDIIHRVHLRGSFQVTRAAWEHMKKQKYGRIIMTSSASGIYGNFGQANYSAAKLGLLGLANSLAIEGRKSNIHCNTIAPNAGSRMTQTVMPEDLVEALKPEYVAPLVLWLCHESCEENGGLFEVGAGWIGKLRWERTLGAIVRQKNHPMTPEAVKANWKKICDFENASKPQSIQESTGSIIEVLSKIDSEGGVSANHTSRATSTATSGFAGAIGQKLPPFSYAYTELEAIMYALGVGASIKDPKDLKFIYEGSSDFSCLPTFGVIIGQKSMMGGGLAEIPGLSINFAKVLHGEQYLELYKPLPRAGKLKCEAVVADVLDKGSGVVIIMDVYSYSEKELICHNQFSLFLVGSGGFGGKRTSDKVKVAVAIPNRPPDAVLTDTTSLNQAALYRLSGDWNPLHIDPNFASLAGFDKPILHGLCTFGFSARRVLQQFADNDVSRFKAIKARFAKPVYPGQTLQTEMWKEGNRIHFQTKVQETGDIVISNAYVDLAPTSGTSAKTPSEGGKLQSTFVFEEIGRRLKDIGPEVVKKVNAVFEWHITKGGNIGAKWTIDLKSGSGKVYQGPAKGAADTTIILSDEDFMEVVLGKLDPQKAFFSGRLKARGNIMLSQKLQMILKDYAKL

SMILES	inhibition [1]	inhibition [2]	RBA [3]	RBA [4]	further results
COc1cccc(CN(C)C(=O)c2ccc(-c3cccc(OC)c3)s2)c1	63%	< 10%			
CN(CCc1cccc(O)c1)C(=O)c1ccc(-c2ccccc2)s1	11%	< 10%			
CN(Cc1cccc(O)c1)C(=O)c1cccc(-c2cccc(O)c2)c1	60%	10%			
CN(Cc1cccc(O)c1)C(=O)c1ccc(-c2ccccc2O)s1	83%	16%			
CN(Cc1cccc(O)c1)C(=O)c1ccc(-c2cccc(F)c2)s1	71%	20%			
CN(CCc1cccc(O)c1)C(=O)c1ccc(-c2cccc(F)c2)s1	17%	12%			
COc1cccc(N(C)C(=O)c2ccc(-c3cccc(SC)c3)s2)c1			< 0.1%	< 0.1%	
COc1ccc(N(C)C(=O)c2ccc(-c3cccc(OC)c3F)s2)cc1	49%	18%			
COc1ccc(-c2cccc(C(=O)N(C)Cc3cccc(OC)c3)c2)cc1	13%	< 10%			
CN(Cc1cccc(O)c1)C(=O)c1ccc(-c2cccc(O)c2)s1	70%	21%			Ratio IC50 (Homo sapiens): 14
COc1cccc(CN(C)C(=O)c2ccc(-c3ccccc3OC)s2)c1		< 10%			
COc1cccc(N(C)C(=O)c2ccc(-c3ccc(OC)cc3OC)s2)c1	77%	30%	< 0.1%	< 0.1%	Ratio IC50 (Homo sapiens): 6
COc1cccc(-c2ccc(C(=O)N(C)c3cccc(C)c3)s2)c1	87%	< 10%	< 0.1%	< 0.1%	Ratio IC50 (Homo sapiens): 55
COc1cccc(N(C)C(=O)c2ccc(-c3ccc(OC)c(F)c3)s2)c1	72%	15%	< 0.1%	< 0.1%	IC50 [5]: > 40000 nM
COc1cccc(-c2ccc(C(=O)N(C)c3cccc(C(F)(F)F)c3)s2)c1	75%	13%	< 0.1%	< 0.1%	Ratio IC50 (Homo sapiens): 17
COc1cccc(CCN(C)C(=O)c2ccc(-c3cccc(OC)c3)s2)c1	31%	< 10%			
COc1cccc(CCN(C)C(=O)c2ccc(-c3ccccc3)s2)c1	18%	11%			
COc1cccc(-c2ccc(C(=O)N(C)c3cccc(C)c3)s2)c1F			< 0.1%	< 0.1%	

SMILES	inhibition [1]	inhibition [2]	RBA [3]	RBA [4]	further results
C[C@]12CC[C@@H]3c4ccc(O)cc4CC[C@H]3[C@@H]1CC[C@@]21CCCC(=O)O1					IC50 [6]: 34 nM
COc1cccc(N(C)C(=O)c2ccc(-c3c(F)ccc(OC)c3F)s2)c1			< 0.1%	< 0.1%	
COc1cccc(CN(C)C(=O)c2ccc(-c3ccc(C#N)cc3)s2)c1	< 10%	< 10%			
COc1cccc(N(C)C(=O)c2ccc(-c3cccc(C)c3)s2)c1			< 0.1%	< 0.1%	
COc1cccc(CCN(C)C(=O)c2ccc(-c3cccc(F)c3)s2)c1	< 10%	< 10%			
COc1cccc(-c2ccc(C(=O)N(C)c3cccc(-c4ccccc4)c3)s2)c1	83%	50%	< 0.1%	< 0.1%	Ratio IC50 (Homo sapiens): 8
COc1cccc(N(C)C(=O)c2ccc(-c3ccccc3)s2)c1	82%	24%	< 0.1%	< 0.1%	Ratio IC50 (Homo sapiens): 21
COc1cccc(N(C)C(=O)c2ccc(-c3cccc(N(C)C)c3)s2)c1	82%	11%	< 0.1%	< 0.1%	Ratio IC50 (Homo sapiens): 63; inhibition [7]: 71%
COc1cccc(-c2cccc(C(=O)N(C)c3cccc(OC)c3)c2)c1	64%	< 10%			
COc1ccc(-c2ccc(C(=O)N(C)c3cccc(OC)c3)s2)cc1			< 0.1%	< 0.1%	
COc1cccc(N(C)C(=O)c2ccc(-c3cccc(C)c3F)s2)c1			< 0.1%	< 0.1%	
CN(CCc1cccc(O)c1)C(=O)c1ccc(-c2cccc(O)c2)s1	37%	23%			
COc1cccc(-c2ccc(C(=O)N(C)c3cccc(OC)c3)s2)c1			< 0.1%	< 0.1%	
Cc1cccc(N(C)C(=O)c2ccc(-c3cccc(O)c3)s2)c1	71%	24%	< 0.1%	< 0.1%	Ratio IC50 (Homo sapiens): 11
Cn1nc(-c2cccc(O)c2)nc1-c1ccc(-c2cccc(O)c2)cc1					IC50 [6]: 1400 nM
COc1cccc(N(C)C(=O)c2ccc(-c3ccc(F)c(OC)c3)s2)c1	66%	17%			
CN1C(=O)C[C@@H](c2ccccc2)[C@H]1[C@H](O)c1ccc(-c2cccnc2)s1					inhibition [8]: 88%; inhibition [9]: inactive
